{
  "source": "paper PMC2740628",
  "about": "(Colloids and surfaces. B, Biointerfaces, 2009)",
  "key": {"[1]": {"test_system": "B16 melanoma cell line", "settings": "48 h exposure; cited from earlier work"}, "[2]": {"test_system": "human erythrocytes", "settings": "cited from earlier work"}, "[3]": {"test_system": "B16F10 mouse melanoma cell line", "assay": "MTT-based cytotoxicity test", "type": "cell-based", "settings": "for EC50: read-out: Cytotoxicity EC50, B16F10, 24 h exposure, MTT, range 1 μM to 250 μM; for Cytotoxicity (in words): B16F10, 24 h, 1 μM to 250 μM", "outline": "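B16F10 cells were grown in D-MEM with 10% FCS, antibiotics and glutamine at 37 °C, 5% CO2. Cells were seeded at 2.5–3.0 × 10^4/mL and grown for 16–24 h. Compounds were added from DMSO/PBS (DMSO below 1% final) at 1–250 μM for 24 h, with octylthioglucoside as positive control. MTT was applied for 3 h, formazan was dissolved with SDS (pH 5.5) and read at 540 nm the next day. EC50 came from dose-response curves, run in triplicate.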"}, "[4]": {"test_system": "Rabbit red blood cells", "assay": "Haemolytic activity test", "type": "cell-based", "settings": "for EC50: 2 h, 37 °C; for Haemolytic activity (in words): 7 μM to 3.3 mM", "outline": "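Rabbit erythrocytes (2% in PBS) were tested in PBS alone or in PBS with 20% fetal bovine serum. Compounds were dissolved in DMSO, then PBS (DMSO at most 5% final) and tested from 7 μM to 3.3 mM. After 2 h at 37 °C, cells were pelleted at 700g for 10 min. Released haemoglobin was read at 540 nm. The value reported is the lowest concentration giving 50% haemolysis.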"}, "[5]": {"assay": "DPH steady-state fluorescence anisotropy, membrane partitioning", "type": "physicochemical", "settings": "for Membrane partition coefficient K (DPPC bilayers / aqueous phase): calculated with equation 2 from the depression of Tm, surfactant 0-20 μM; for Effect on phase transition temperature Tm of DPPC (in words): surfactant 0 to 20 μM, DPH-labelled DPPC vesicles", "outline": "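DPPC large unilamellar vesicles were made with DPH at a lipid:DPH molar ratio of 500:1 and surfactant at 0–20 μM, mixed in chloroform and dried. They were hydrated in water above 50 °C for 1 h and extruded 15 times at 50 °C. Anisotropy was read at λex 350/λem 452 nm while cooling from 50 °C to 20 °C at 0.2 °C/min. Tm was taken from anisotropy-temperature plots and K from the Tm shift (ΔHm 31.38 kJ·mol-1). Run in triplicate.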"}, "[6]": {"test_system": "B16F10 cells", "settings": "cited from earlier work"}, "[7]": {"test_system": "Rabbit red blood cells", "settings": "at 3.3 mM (highest concentration), data reported previously ref 15; cited from earlier work"}, "[8]": {"settings": "read-out: Haemolytic activity EC50 20 % serum, rabbit red blood cells, PBS containing 20% fetal bovine serum"}, "[9]": {"settings": "read-out: Haemolytic activity EC50 without serum, rabbit red blood cells 2% in PBS, without serum"}, "[10]": {"settings": "at 3.3 mM (highest concentration), without serum"}},
  "note": "Like-named read-outs stand apart in the source and are kept apart here.",
  "data": [
    {"smiles": "OC[C@H]1O[C@@H](OCCC(F)(F)C(F)(F)C(F)(F)C(F)(F)C(F)(F)C(F)(F)C(F)(F)C(F)(F)C(F)(F)C(F)(F)F)[C@H](O)[C@@H](O)[C@@H]1O", "note": "[3,3,4,4,5,5,6,6,7,7,8,8,9,9,10,10,11,11,12,12,12-heneicosafluoro-dodecyl-β-D-glucopyranoside]", "values": [
      {"measurement": "Toxicity at 50 μM (in words)", "setting": "[1]", "value": "nontoxic"}
    ]},
    {"smiles": "CCCCCCCCCCCCO[C@@H]1O[C@H](CO)[C@@H](O[C@H]2O[C@H](CO)[C@@H](O)[C@H](O)[C@H]2O)[C@H](O)[C@H]1O", "note": "[C12 maltopyranoside]", "values": [
      {"measurement": "Lowest concentration causing lysis of human erythrocytes", "setting": "[2]", "value": 58, "unit": "µM"}
    ]},
    {"smiles": "CCCCCCCCS[C@@H]1O[C@H](CO)[C@@H](O)[C@H](O)[C@H]1O", "note": "[OTG, Octylthioglucoside, reference compound]", "values": [
      {"measurement": "EC50", "setting": "[3]", "value": "> 250", "unit": "µM"},
      {"measurement": "EC50", "setting": "[4]; [8]", "value": 3000, "unit": "µM"},
      {"measurement": "EC50", "setting": "[4]; [9]", "value": 500, "unit": "µM"}
    ]},
    {"smiles": "OCC1OC(OCCC(F)(F)C(F)(F)C(F)(F)C(F)(F)C(F)(F)C(F)(F)C(F)(F)C(F)(F)C(F)(F)C(F)(F)F)C(O)C(O)C1O", "note": "[corresponding β-D-galactopyranoside]", "values": [
      {"measurement": "Toxicity at 50 μM (in words)", "setting": "[1]", "value": "displayed some toxicity"}
    ]},
    {"smiles": "CCCCCCCCCCCCCCO[C@H]1O[C@H](CO)[C@@H](O)[C@H](O)[C@H]1O", "note": "[α-13b]", "values": [
      {"measurement": "EC50", "setting": "[3]", "value": 53, "unit": "µM"},
      {"measurement": "Haemolysis, percentage in parentheses after >3.3 mM, 20 % serum", "setting": "[4]; at 3.3 mM (highest concentration), 20 % serum", "value": 30, "unit": "%"},
      {"measurement": "EC50", "setting": "[4]; [8]", "value": "> 3300", "unit": "µM"},
      {"measurement": "EC50", "setting": "[4]; [9]", "value": 2500, "unit": "µM"}
    ]},
    {"smiles": "CCCCCCCCCCCCCCCCO[C@H]1O[C@H](CO)[C@@H](O)[C@H](O)[C@H]1O", "note": "[α-13d]", "values": [
      {"measurement": "EC50", "setting": "[3]", "value": 70, "unit": "µM"},
      {"measurement": "Haemolysis, percentage in parentheses after >3.3 mM, without serum", "setting": "[4]; [10]", "value": 20, "unit": "%"},
      {"measurement": "EC50", "setting": "[4]; [8]", "value": "> 3300", "unit": "µM"},
      {"measurement": "EC50", "setting": "[4]; [9]", "value": "> 3300", "unit": "µM"}
    ]},
    {"smiles": "CCCCCCCCCCCCCCCCCO[C@H]1O[C@H](CO)[C@@H](O)[C@H](O)[C@H]1O", "note": "[α-13e]", "values": [
      {"measurement": "EC50", "setting": "[3]", "value": 37, "unit": "µM"},
      {"measurement": "Haemolysis, percentage in parentheses after >3.3 mM, without serum", "setting": "[4]; [10]", "value": 25, "unit": "%"},
      {"measurement": "EC50", "setting": "[4]; [8]", "value": "> 3300", "unit": "µM"},
      {"measurement": "EC50", "setting": "[4]; [9]", "value": "> 3300", "unit": "µM"}
    ]},
    {"smiles": "CCCCCCCCCCCCCCCCCCCO[C@H]1O[C@H](CO)[C@@H](O)[C@H](O)[C@H]1O", "note": "[α-13g, nonadecyl α-D-glucopyranoside]", "values": [
      {"measurement": "Cytotoxicity (in words)", "setting": "[3]", "value": "did not show a cytotoxic effect"},
      {"measurement": "EC50", "setting": "[3]", "value": "> 250", "unit": "µM"},
      {"measurement": "Haemolytic activity (in words)", "setting": "[4]; rabbit red blood cells", "value": "not haemolytic"},
      {"measurement": "EC50", "setting": "[4]; [8]", "value": "> 3300", "unit": "µM"},
      {"measurement": "EC50", "setting": "[4]; [9]", "value": "> 3300", "unit": "µM"}
    ]},
    {"smiles": "CCCCCCCO[C@@H]1O[C@H](CO)[C@@H](O)[C@H](O)[C@H]1O", "note": "[β-13a, Heptyl-β-D-glucopyranoside]", "values": [
      {"measurement": "Membrane partition coefficient K (DPPC bilayers / aqueous phase)", "setting": "[5]", "value": "4.61×10^4"},
      {"measurement": "Effect on phase transition temperature Tm of DPPC (in words)", "setting": "[5]", "value": "decreased the phase transition temperature of DPPC only slightly"},
      {"measurement": "Cytotoxicity (in words)", "setting": "[3]", "value": "insignificant"},
      {"measurement": "EC50", "setting": "[3]", "value": "> 250", "unit": "µM"},
      {"measurement": "Haemolytic activity (in words)", "setting": "[4]; rabbit red blood cells", "value": "essentially nonhaemolytic"},
      {"measurement": "EC50", "setting": "[4]; [8]", "value": "> 3300", "unit": "µM"},
      {"measurement": "EC50", "setting": "[4]; [9]", "value": "> 3300", "unit": "µM"}
    ]},
    {"smiles": "CCCCCCCCCCCCCCCCO[C@@H]1O[C@H](CO)[C@@H](O)[C@H](O)[C@H]1O", "note": "[β-13d, hexadecyl β-D-glucopyranoside]", "values": [
      {"measurement": "Membrane partition coefficient K (DPPC bilayers / aqueous phase)", "setting": "[5]", "value": "2.78×10^5"},
      {"measurement": "Effect on phase transition temperature Tm of DPPC (in words)", "setting": "[5]", "value": "decreased linearly over the entire concentration range investigated"}
    ]},
    {"smiles": "CCCCCCCCCCCCCCCCCO[C@@H]1O[C@H](CO)[C@@H](O)[C@H](O)[C@H]1O", "note": "[β-13e]", "values": [
      {"measurement": "Apoptosis (in words)", "setting": "[6]", "value": "induced apoptosis"},
      {"measurement": "Haemolysis, percentage in parentheses after >3.3 mM, 20 % serum", "setting": "[7]", "value": 5, "unit": "%"}
    ]},
    {"smiles": "CCCCCCCO[C@@H]1O[C@H](CO)[C@H](O)[C@H](O)[C@H]1O", "note": "[β-15a]", "values": [
      {"measurement": "EC50", "setting": "[3]", "value": "> 250", "unit": "µM"},
      {"measurement": "EC50", "setting": "[4]; [8]", "value": "> 3300", "unit": "µM"},
      {"measurement": "EC50", "setting": "[4]; [9]", "value": "> 3300", "unit": "µM"}
    ]},
    {"smiles": "CCCCCCCCCCCCCCCCO[C@@H]1O[C@H](CO)[C@H](O)[C@H](O)[C@H]1O", "note": "[β-15b, hexadecyl β-D-galactopyranoside]", "values": [
      {"measurement": "Membrane partition coefficient K (DPPC bilayers / aqueous phase)", "setting": "[5]", "value": "5.15×10^5"},
      {"measurement": "Effect on phase transition temperature Tm of DPPC (in words)", "setting": "[5]", "value": "linear decrease in Tm up to a surfactant concentration of 7 μM and an approximately constant Tm at concentrations ≥ 10 μM"},
      {"measurement": "EC50", "setting": "[3]", "value": "> 250", "unit": "µM"},
      {"measurement": "Haemolysis, percentage in parentheses after >3.3 mM, without serum", "setting": "[4]; [10]", "value": 40, "unit": "%"},
      {"measurement": "EC50", "setting": "[4]; [8]", "value": "> 3300", "unit": "µM"},
      {"measurement": "EC50", "setting": "[4]; [9]", "value": "> 3300", "unit": "µM"}
    ]},
    {"smiles": "CCCCCCCCCCCCCCCCO[C@@H]1O[C@H](CO)[C@@H](O[C@H]2O[C@H](CO)[C@@H](O)[C@H](O)[C@H]2O)[C@H](O)[C@H]1O", "note": "[β-17b]", "values": [
      {"measurement": "EC50", "setting": "[3]", "value": 67, "unit": "µM"},
      {"measurement": "Haemolytic activity (in words)", "setting": "[4]; rabbit red blood cells", "value": "most haemolytic compound under investigation"},
      {"measurement": "EC50", "setting": "[4]; [8]", "value": 150, "unit": "µM"},
      {"measurement": "EC50", "setting": "[4]; [9]", "value": 30, "unit": "µM"}
    ]}
  ]
}
